FXN GAA850 act – FXN promoter activators, primary screen, cell-based, luciferase luminescence, HEK293 lucGAA850; HEK293 lucGAA850 FXN promoter luciferase reporter, 24 h; percent of 10 µM SAHA response; activation, % at 6 µM; 0.56% of 360,000 active; AID 540364, 2011;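 active = activation above the average of all compounds screened plus 3 SD, cutoff fixed separately per campaign, cut at about 7.5% in these data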
APJ ag – agonists of human apelin receptor APJ, primary screen, CHO-K1 cells, PathHunter beta-arrestin, luminescence | P35414 | 0% DMSO wells, 100% apelin | activation, % at 20 µM | 0.11% of 330,000 active | AID 2520, 2010;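 active = activation more than six SD over the plate average, tested at 20 µM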
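Assay system: CHO-K1 cells stably expressing ProLink-tagged human APJ and arrestin–beta-gal acceptor. Compound dosing: 20 µM single point, 1% DMSO. Times: 16-18 h seeding, 90 min dark compound exposure, 60 min detection. Detection: beta-gal luminescence. Evaluation: APJ–arrestin association signal. Controls: negative DMSO alone, positive Apelin-13 at 10 nM.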
CXCR6 block – CXCR6 receptor inhibitors, primary screen, cell-based, beta-arrestin, luminescence, CHO-K1 PathHunter, 1536-well; C-X-C chemokine receptor type 6 (Homo sapiens), O00574; inhibition, % at 20 µM; 0.36% of 360,000 active; in the data active = inhibition above about 34%, passing the limit was not always enough;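 note: antagonist mode with CXCL16 agonist at 10 nM final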
APJ antag – antagonists of human apelin receptor APJ, primary screen, CHO-K1 cells, beta-arrestin complementation, luminescence; P35414; inhibition, % at 20 µM; 0.32% of 330,000 active;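 active = inhibition above about 40% at 20 µM, limit read from the data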;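 note: cells challenged with 10 nM apelin-13 agonist together with compound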
EBI2 block – EBI2 receptor antagonists, beta-arrestin recruitment, primary screen, cell-based, luminescence, 7a,25-OHC stimulation, uHTS; 0.81% of 360,000 active; 7a,25-OHC stimulated; inhibition, % at 5 µM; G-protein coupled receptor 183 (Homo sapiens), P32249; in the data active = inhibition above about 38%;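 note: enzyme fragment complementation signal reports receptor beta-arrestin coupling in cells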
Target sequence (P32249 whole entry, looked up, the tested form may be a part): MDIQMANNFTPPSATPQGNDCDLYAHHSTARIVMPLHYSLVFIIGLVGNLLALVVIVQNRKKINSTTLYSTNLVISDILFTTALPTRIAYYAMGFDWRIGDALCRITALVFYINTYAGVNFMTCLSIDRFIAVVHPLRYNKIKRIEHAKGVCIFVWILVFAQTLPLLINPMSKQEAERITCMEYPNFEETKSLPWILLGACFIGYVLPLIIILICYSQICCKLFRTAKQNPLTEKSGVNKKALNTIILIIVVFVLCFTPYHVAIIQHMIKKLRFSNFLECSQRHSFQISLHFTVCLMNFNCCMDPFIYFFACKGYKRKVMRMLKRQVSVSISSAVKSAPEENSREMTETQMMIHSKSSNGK
CCR6 antag – CCR6 receptor antagonists, primary screen, cell-based, CHO-K1, luminescence, beta-arrestin, uHTS; C-C chemokine receptor type 6 (Homo sapiens), P51684; CHO-K1 CCR6 PathHunter beta-arrestin, CCL20-stimulated; inhibition, % at 20 µM; 0.49% of 340,000 active;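 active = compounds whose inhibition of the agonist-driven luminescence signal at 20 µM reaches about 50%, limit read from the data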;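 note: cells stimulated with CCL20 at 14 nM final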
Target sequence (P51684 whole entry, looked up): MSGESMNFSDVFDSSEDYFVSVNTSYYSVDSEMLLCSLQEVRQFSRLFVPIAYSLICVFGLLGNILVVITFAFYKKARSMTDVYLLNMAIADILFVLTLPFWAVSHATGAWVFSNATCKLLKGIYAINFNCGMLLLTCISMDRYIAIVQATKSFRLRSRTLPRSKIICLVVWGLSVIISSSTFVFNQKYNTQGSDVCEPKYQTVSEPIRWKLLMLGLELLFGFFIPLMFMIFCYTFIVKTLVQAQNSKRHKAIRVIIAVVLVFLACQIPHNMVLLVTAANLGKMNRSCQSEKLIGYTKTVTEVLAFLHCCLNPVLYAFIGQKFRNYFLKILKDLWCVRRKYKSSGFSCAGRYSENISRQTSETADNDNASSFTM
APJ ag confirm – agonists of human apelin receptor APJ, confirmation, cell-based, single concentration, CHO-K1, beta-arrestin, luminescence. CHO-K1 APJ PathHunter beta-arrestin. activation, % at 20 µM. 10% of 310 active. shares compounds with APJ ag;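 active = activation above 40%, taking the highest of four retests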
Hits are given with their value; 0 = inactive; - = no result given. Rows were chosen to be rich in hits. Some 2% of all compounds tested hit in one or more screens of this group.

SMILES | FXN GAA850 act | APJ ag | CXCR6 block | APJ antag | EBI2 block | CCR6 antag | APJ ag confirm
Cc1ccc(N(Cc2ccccc2)C(=O)Cc2ccc(S(=O)(=O)N3CCOCC3)s2)cc1 | 0 | 0 | 0 | 0 | 0 | 0 | -
O=C(Nc1ccc(Cl)c([N+](=O)[O-])c1)ONC1=NCCCCC1 | 0 | 16 | 0 | 0 | 0 | 0 | 0
O=C(c1ccccc1)N1CCN(c2ncnc3c2cnn3-c2ccccc2)CC1 | 0 | 0 | 0 | 0 | 0 | 0 | -
CCn1c(C)nc2cc(-c3nnc(-c4c(-c5ccccc5)noc4C)o3)ccc21 | 0 | 17.1 | 0 | 0 | 0 | 0 | 0
COc1ccc(-c2cn3c(C)c(C(=O)Nc4cccc(NC(C)=O)c4)sc3n2)cc1 | 0 | 17 | 0 | 0 | 0 | 0 | 0
Cc1ccc(Cl)cc1NC(=O)c1cc2ccccc2cc1O | 0 | 21.6 | 0 | 0 | 0 | 0 | 0
COc1cccc(Nc2nc(NCC3CCCO3)c3ccccc3n2)c1 (centres undefined) | 0 | 14.3 | 0 | 0 | 0 | 0 | 0
C/C=C(/CCC1NCCc2c1[nH]c1ccccc21)[Si](C)(C)C (centres undefined) | 0 | - | 0 | - | 0 | 51 | -
COc1ccc(C(C)(O)c2nc(-c3cnc4ccccc4c3)cs2)cc1 (centres undefined) | 0 | - | 0 | - | 0 | - | -
CCOC(=O)c1nc(S(C)(=O)=O)ncc1N1CCOCC1 | 0 | 0 | 0 | 0 | 0 | 0 | -
N#Cc1nc(COc2ccccc2)oc1N1CCN(Cc2ccccc2)CC1 | 0 | 0 | 0 | 0 | 0 | 0 | -
CCSc1ccc(/C(N)=N/OC(=O)c2cccs2)cn1 | 0 | 43.5 | 0 | 0 | 0 | 0 | 0
CN(c1ccccc1)S(=O)(=O)c1cccc(NC(=O)c2cc(=O)c3ccccc3o2)c1 | 0 | 12 | 0 | 0 | 0 | 0 | 0
CN(C)c1ccc(N2C(=NC(=O)c3ccccc3)SC3CS(=O)(=O)CC32)cc1 (centres undefined) | 0 | 0 | 0 | 0 | 0 | 0 | -
COCCN(Cc1ccc(OC)cc1)c1c(C)nc2ccc(C(=O)Nc3ccc(NC(C)=O)cc3)cn12 | 0 | - | 0 | - | 0 | - | -
O=C(O)C1CCCN(C(=O)/C=C/c2ccccc2)CC1 (centres undefined) | 0 | - | 0 | - | 0 | - | -
COc1ccc(CN2C(=O)c3ccc(C(=O)O)cc3C2=O)cc1 | 0 | 0 | 0 | 0 | 0 | 0 | -
C=C1CCN([C@@H](CC(C)C)C(=O)O)S(=O)(=O)c2ccccc21 | 0 | 45.5 | 0 | 0 | 0 | 0 | 0
COc1ccc2c(c1)c(=O)oc1c(C)c(OCc3cc(C(=O)O)oc3C)ccc12 | 0 | 0 | 0 | 0 | 0 | 56 | -
Cc1c(F)cccc1NS(=O)(=O)c1ccc(N2CCCC2=O)cc1 | 0 | - | 0 | - | 0 | 0 | -
CC1(C(=O)Nc2ccc3c(c2)OCCO3)CN(S(C)(=O)=O)CC(=O)N1C1CCCCCC1 (centres undefined) | - | - | - | - | 0 | - | -
Cc1[nH]n(-c2ccccc2)c(=O)c1/C=N/N1C(=O)c2cccc3cccc(c23)C1=O | 0 | 0 | 52.5 | 0 | 0 | 73.5 | -
O=C(NCCN1CCN(c2ccc([N+](=O)[O-])cc2)CC1)NCc1ccccc1 | 0 | 0 | 0 | 0 | 0 | 0 | -
O=C(NC(Cc1ccccc1)C(=O)N1CCN(S(=O)(=O)c2ccccc2F)CC1)c1ccccc1 (centres undefined) | 0 | 26 | 0 | 0 | 0 | 0 | 0
Cc1c(C(=O)N2CCN(C3CCS(=O)(=O)C3)CC2)oc2ccc(Cl)cc12 (centres undefined) | 0 | 0 | 0 | 0 | 0 | 0 | -
SMILES | FXN GAA850 act | APJ ag | CXCR6 block | APJ antag | EBI2 block | CCR6 antag | APJ ag confirm
CC1=NN(C(=O)c2ccccc2)C(O)(c2ccc(Br)cc2)C1 (centres undefined) | 0 | 0 | 0 | 0 | 0 | 54.7 | -
Cc1nn(-c2ccccc2)c(Cl)c1C(=O)N1CCN(c2ncnc3c2cnn3-c2ccccc2)CC1 | 0 | 18 | 0 | 0 | 0 | 0 | 0
C[C@@H]1CN([C@H](C)CO)C(=O)c2cc(C#CC3CCCCC3)cnc2O[C@H]1CN(C)Cc1cccnc1 | 0 | - | 0 | - | 0 | - | -
CC12CCC(C(=O)C1)C1(C)CCCC(=O)C21 (centres undefined) | 0 | - | 0 | - | 0 | 0 | -
CN(C)Cc1c(O)ccc2c3c(c(=O)oc12)CCCCC3 | 0 | 0 | 0 | 0 | 0 | 0 | -
O=C(O)c1cccc(Nc2ccc3nonc3c2[N+](=O)[O-])c1 | 0 | 0 | 0 | 0 | 0 | 0 | -
COC(=O)C1(Cc2cc(-c3cccnc3)no2)CCN(C(=O)OC(C)(C)C)CC1 | 0 | 36 | 0 | 0 | 0 | 0 | 0
COc1ccc(CCN(C)C(=O)c2cc(=O)c3ccccc3o2)cc1OC | 0 | 0 | 0 | 0 | 0 | 0 | -
Cc1ccc(-n2nnc3c(=O)oc4ccccc4c32)cc1 | 0 | 32.3 | 0 | 0 | 0 | 0 | 0
N#Cc1c(N2CCN(C(=O)c3ccccc3)CC2)nc(-c2ccccc2)c2c1CCCC2 | 0 | 0 | 0 | 0 | 0 | 50.5 | -
N/C(Cc1ccc(Cl)cc1)=N\OC(=O)c1cccc2ccccc12 | 0 | 0 | 0 | 0 | 52 | 0 | -
CC1(C)CN(c2ccccc2)C(=O)[C@H]1CC(=O)Nc1ccccc1 | 0 | - | 0 | - | 0 | - | -
CCOC(=O)C1CCN(C2CCN(C(=O)c3oc4c(F)cccc4c3C)CC2)CC1 | 0 | 0 | 0 | 0 | 0 | 0 | -
CCN1CCN(CCNC(=O)c2cc(Cl)c(NC(=O)C3=C(C)OCCS3)cc2OC)CC1 | 0 | 24 | 0 | 0 | 0 | 0 | 0
COC(=O)C[C@H]1CC[C@@H](NS(=O)(=O)c2ccc(C)cc2)[C@@H](CO)O1 | - | - | - | - | 0 | - | -
O=C1C2CC=CCC2C(=O)N1Cc1ccccc1 (centres undefined) | 0 | 0 | 0 | 0 | 0 | 0 | -
CC(C)c1ccc(O)c(NC(=S)NC(=O)c2ccc3c(c2)OCO3)c1 | 0 | 0 | 45.1 | 0 | 0 | - | -
COc1cc(C=C2C(=O)OC(c3ccccc3)OC2=O)cc(Br)c1O (centres undefined) | 0 | 0 | 0 | 0 | 0 | 0 | -
Cc1[nH]n(-c2ccccc2)c(=O)c1C=Nc1cccc2cccnc12 | 0 | 0 | 53.9 | 94.2 | 95.7 | 52.3 | -
C[C@@H]1NS(=O)(=O)[C@H]2C[C@@H]3C=C[C@]2(O3)[C@H]1OC(=O)Nc1ccc(C(F)(F)F)cc1[N+](=O)[O-] | 0 | 0 | 0 | 0 | 0 | 0 | -

Compound activity deposited in PubChem BioAssay by several laboratories.
